Key:
Assay type in all cases: functional
Enterococcus faecium = assay: Antibacterial activity against Enterococcus faecium NCTC 7171 incubated for 16 to 20 hrs by microdilution method
Method in brief: (§1)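 CLSI broth microdilution. 2-fold serial dilutions were made in cation-adjusted Mueller–Hinton broth, with 5% lysed horse blood added for Streptococcus strains, in triplicate. Inoculum 5×10^5 CFU/mL. Plates incubated 36 °C for 16–20 h. MIC taken as the lowest concentration visibly inhibiting growth.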

Klebsiella pneumoniae = assay: Antibacterial activity against Klebsiella pneumoniae ATCC 700603 incubated for 16 to 20 hrs by microdilution method; method in brief: as §1
Klebsiella aerogenes = assay: Antibacterial activity against Enterobacter aerogenes ATCC 35029 incubated for 16 to 20 hrs by microdilution method; method in brief: as §1
Acinetobacter baumannii = assay: Antibacterial activity against Acinetobacter baumannii ATCC 17961 incubated for 16 to 20 hrs by microdilution method; method in brief: as §1
Pseudomonas aeruginosa = assay: Antibacterial activity against Pseudomonas aeruginosa […] incubated for 16 to 20 hrs by microdilution method; method in brief: as §1
Escherichia coli = assay: Antibacterial activity against Escherichia coli ATCC 25922 incubated for 16 to 20 hrs by microdilution method; method in brief: as §1

Row | Structure (SMILES) | MIC (Enterococcus faecium) [µg/mL] | MIC (Klebsiella pneumoniae) [µg/mL] | MIC (Klebsiella aerogenes) [µg/mL] | MIC (Acinetobacter baumannii) [µg/mL] | MIC (Pseudomonas aeruginosa) [µg/mL] | MIC (Escherichia coli) [µg/mL]
1 | N#Cc1ccc(/C=C/c2nc3ccccc3c(=O)n2-c2cc[nH]n2)cc1 | ≥ 8 | ≥ 16 | ≥ 16 | ≥ 16 | ≥ 16 | ≥ 16
2 | N#Cc1ccc(/C=C/c2nc3ccncc3c(=O)n2-c2cccc(C(N)=O)c2)cc1 | ≥ 8 | ≥ 16 | ≥ 16 | ≥ 16 | ≥ 16 | ≥ 16
3 | N#Cc1ccc(/C=C/c2nc3ccccc3c(=O)n2-c2cccc(C(=O)NCc3cccnc3)c2)cc1 | ≥ 8 | ≥ 16 | ≥ 16 | ≥ 16 | ≥ 16 | ≥ 16
4 | CS(=O)(=O)NCc1cccc(-n2c(/C=C/c3ccc(C#N)cc3)nc3ccccc3c2=O)c1 | ≥ 8 | ≥ 16 | ≥ 16 | ≥ 16 | ≥ 16 | ≥ 16
5 | N#Cc1ccc(/C=C/c2nc3ccccc3c(=O)n2-c2cccc([N+](=O)[O-])c2)cc1 | ≥ 8 | ≥ 16 | ≥ 16 | ≥ 16 | ≥ 16 | ≥ 16
6 | CC(=O)OCCCn1c(/C=C/c2ccc(C#N)cc2)nc2ccccc2c1=O | ≥ 8 | ≥ 16 | ≥ 16 | ≥ 16 | ≥ 16 | ≥ 16
7 | O=c1c2cc(Br)ccc2nc(/C=C/c2ccc([N+](=O)[O-])cc2)n1-c1cccc(O)c1 | ≥ 8 | ≥ 16 | ≥ 16 | ≥ 16 | ≥ 16 | ≥ 16
8 | O=c1c2ccccc2nc(/C=C/c2ccc(F)cc2)n1-c1cccc([N+](=O)[O-])c1 | ≥ 8 | ≥ 16 | ≥ 16 | ≥ 16 | ≥ 16 | ≥ 16
9 | CS(=O)(=O)c1ccc(/C=C/c2nc3ccccc3c(=O)n2-c2cccc(C(=O)O)c2)cc1 | ≥ 8 | ≥ 16 | ≥ 16 | ≥ 16 | ≥ 16 | ≥ 16
10 | O=c1c2cnccc2nc(/C=C/c2ccc(F)cc2)n1-c1cccc(O)c1 | ≥ 8 | ≥ 16 | ≥ 16 | ≥ 16 | ≥ 16 | ≥ 16
11 | CC(C)Nc1cccc(-n2c(/C=C/c3ccc(C#N)cc3)nc3ccccc3c2=O)c1 | ≥ 8 | ≥ 16 | ≥ 16 | ≥ 16 | ≥ 16 | ≥ 16
12 | O=c1c2cnccc2nc(/C=C/c2ccc(Cl)cc2)n1-c1cccc(O)c1 | ≥ 8 | ≥ 16 | ≥ 16 | ≥ 16 | ≥ 16 | ≥ 16
13 | CC(C)c1ccc(/C=C/c2nc3ccccc3c(=O)n2-c2cccc(O)c2)cc1 | ≥ 8 | ≥ 16 | ≥ 16 | ≥ 16 | ≥ 16 | ≥ 16
14 | O=c1c2ccccc2nc(/C=C/C2CCCCC2)n1-c1cccc(O)c1 | ≥ 8 | ≥ 16 | ≥ 16 | ≥ 16 | ≥ 16 | ≥ 16
15 | CC(=O)Oc1ccc(-n2c(/C=C/c3ccc([N+](=O)[O-])cc3)nc3ccccc3c2=O)cc1 | ≥ 8 | ≥ 16 | ≥ 16 | ≥ 16 | ≥ 16 | ≥ 16
16 | O=C(NCCO)c1cccc(-n2c(/C=C/c3ccc(F)cc3)nc3ccccc3c2=O)c1 | ≥ 8 | ≥ 16 | ≥ 16 | ≥ 16 | ≥ 16 | ≥ 16

Row | Structure (SMILES) | MIC (Enterococcus faecium) [µg/mL] | MIC (Klebsiella pneumoniae) [µg/mL] | MIC (Klebsiella aerogenes) [µg/mL] | MIC (Acinetobacter baumannii) [µg/mL] | MIC (Pseudomonas aeruginosa) [µg/mL] | MIC (Escherichia coli) [µg/mL]
17 | CC(=O)OCC#Cc1ccc(/C=C/c2nc3ccccc3c(=O)n2-c2cccc(C(=O)O)c2)cc1 | ≥ 8 | ≥ 16 | ≥ 16 | ≥ 16 | ≥ 16 | ≥ 16
18 | NC(=O)c1cccc(-n2c(/C=C/c3ccc(F)cc3)nc3ccncc3c2=O)c1 | ≥ 8 | ≥ 16 | ≥ 16 | ≥ 16 | ≥ 16 | ≥ 16
19 | N#Cc1ccc(/C=C/c2nc3cc(N)ccc3c(=O)n2-c2cccc(C(=O)O)c2)cc1 | ≥ 8 | ≥ 16 | ≥ 16 | ≥ 16 | ≥ 16 | ≥ 16
20 | O=c1c2ccccc2nc(/C=C/c2ccc([N+](=O)[O-])cc2)n1-c1cccc(O)c1 | ≥ 8 | ≥ 16 | ≥ 16 | ≥ 16 | ≥ 16 | ≥ 16
21 | O=c1c2cc(O)ccc2nc(/C=C/c2ccc(F)cc2)n1-c1cccc(O)c1 | ≥ 8 | ≥ 16 | ≥ 16 | ≥ 16 | ≥ 16 | ≥ 16
22 | NC(=O)c1cccc(-n2c(/C=C/c3ccc(F)cc3)nc3ccccc3c2=O)c1 | ≥ 8 | ≥ 16 | ≥ 16 | ≥ 16 | ≥ 16 | ≥ 16
23 | N#Cc1ccc(/C=C/c2nc3ccccc3c(=O)n2-c2cccc(CC(=O)O)c2)cc1 | ≥ 8 | ≥ 16 | ≥ 16 | ≥ 16 | ≥ 16 | ≥ 16
24 | Nc1cccc(-n2c(/C=C/c3ccc(F)cc3)nc3ccccc3c2=O)c1 | ≥ 8 | ≥ 16 | ≥ 16 | ≥ 16 | ≥ 16 | ≥ 16
25 | CC(=O)Oc1cccc(-n2c(/C=C/c3ccc([N+](=O)[O-])cc3)nc3ccccc3c2=O)c1 | ≥ 8 | ≥ 16 | ≥ 16 | ≥ 16 | ≥ 16 | ≥ 16
26 | N#Cc1ccc(/C=C/c2nc3ccncc3c(=O)n2-c2cccc(O)c2)cc1 | ≥ 8 | ≥ 16 | ≥ 16 | ≥ 16 | ≥ 16 | ≥ 16
27 | O=C(O)c1cccc(-n2c(/C=C/c3ccc(F)c(F)c3)nc3ccccc3c2=O)c1 | ≥ 8 | ≥ 16 | ≥ 16 | ≥ 16 | ≥ 16 | ≥ 16
28 | O=C(O)c1cccc(-n2c(/C=C/c3ccc(F)cc3)nc3ccncc3c2=O)c1 | ≥ 8 | ≥ 16 | ≥ 16 | ≥ 16 | ≥ 16 | ≥ 16
29 | O=c1c2ccccc2nc(/C=C/c2ccc([N+](=O)[O-])cc2)n1-c1ccccc1O | ≥ 8 | ≥ 16 | ≥ 16 | ≥ 16 | ≥ 16 | ≥ 16
30 | O=c1c2ccccc2nc(/C=C/c2cccc([N+](=O)[O-])c2)n1-c1cccc(O)c1 | ≥ 8 | ≥ 16 | ≥ 16 | ≥ 16 | ≥ 16 | ≥ 16
31 | Cc1ccc(/C=C/c2nc3ccccc3c(=O)n2-c2cccc(O)c2)cc1 | ≥ 8 | ≥ 16 | ≥ 16 | ≥ 16 | ≥ 16 | ≥ 16
32 | N#Cc1ccc(/C=C/c2nc3ccncc3c(=O)n2-c2cccc(C(=O)O)c2)cc1 | ≥ 8 | ≥ 16 | ≥ 16 | ≥ 16 | ≥ 16 | ≥ 16

Source: ChEMBL document CHEMBL3817745, “Structure-Activity Relationship for the 4(3H)-Quinazolinone Antibacterials” (J Med Chem, 2016)
